Legend:
RA patients = experiment: Study 2, treatment‐emergent adverse events; type: in vivo, human
Summary of the method: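 Both double-blind, placebo-controlled trials in RA patients on stable MTX. Oral capsules daily for 4 weeks, with 7–10-day follow-up: 200 mg once daily or 100 mg twice daily (study 1); 30, 75, 150 or 300 mg once daily (study 2). At every visit: AEs, vital signs, hematology, serum biochemistry, coagulation and urinalysis. EKG at baseline and follow-up, plus week 4 in study 1. Safety population, descriptive treatment-emergent AE summaries.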

[1] = system: RA patients with an inadequate response to MTX; experiment: Study 2; type: in vivo, human; conditions: for ACR20 responders at week 4 / ACR50 responders at week 4 / DAS28‐CRP, mean change from baseline at week 4 / EULAR cumulative score, good/moderate, at week 4 / HAQ DI score, mean change from baseline at week 4 / Patient's assessment of pain, mean change from baseline at week 4 / Patient's global assessment of disease activity, mean change from baseline at week 4 / Physician's global assessment of disease activity, mean change from baseline at week 4 / Remission rate (DAS28‐CRP <2.6) at week 4 / SJC66, mean change from baseline at week 4 / Serum CRP, mean change from baseline at week 4 / TJC68, mean change from baseline at week 4: study 2
Summary of the method: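 Randomized, double-blind, placebo-controlled dose-ranging trial: 91 RA patients, 19 sites in 4 countries, 1:1:1:1:1 allocation. Patients had MTX for ≥12 weeks and a stable 7.5–25 mg/week dose for ≥4 weeks, continued throughout. Oral capsules once daily at 30, 75, 150 or 300 mg for 4 weeks. Read-outs: ACR responses, DAS28-CRP and HAQ DI change from baseline at week 4. Intent-to-treat population.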

O=C(Nc1nc2cccc(-c3ccc(CN4CCS(=O)(=O)CC4)cc3)n2n1)C1CC1 [Filgotinib]
treatment-related TEAE: Musculoskeletal and connective tissue disorders (RA patients; 150 mg once daily): 0 number (%) of patients | treatment-related TEAE: Nervous system disorders (RA patients; 150 mg once daily): 0 number (%) of patients | treatment-related TEAE: Renal and urinary disorders (RA patients; 150 mg once daily): 0 number (%) of patients | treatment-related TEAE: Abdominal discomfort (RA patients; 300 mg once daily): 0 number (%) of patients | treatment-related TEAE: Abdominal pain, upper (RA patients; 300 mg once daily): 0 number (%) of patients | treatment-related TEAE: Aspartate aminotransferase increased (RA patients; 300 mg once daily): 0 number (%) of patients | treatment-related TEAE: Blood amylase increased (RA patients; 300 mg once daily): 0 number (%) of patients | treatment-related TEAE: Blood and lymphatic system disorders (RA patients; 300 mg once daily): 0 number (%) of patients | treatment-related TEAE: Blood triglycerides increased (RA patients; 300 mg once daily): 0 number (%) of patients | treatment-related TEAE: Cystitis, noninfectious (RA patients; 300 mg once daily): 1 (5.0) number (%) of patients | treatment-related TEAE: Duodenogastric reflux (RA patients; 300 mg once daily): 0 number (%) of patients | treatment-related TEAE: Ear and labyrinth disorders (RA patients; 300 mg once daily): 0 number (%) of patients | treatment-related TEAE: Gastrointestinal disorders (RA patients; 300 mg once daily): 2 (10.0) number (%) of patients | treatment-related TEAE: Gastrointestinal pain (RA patients; 300 mg once daily): 1 (5.0) number (%) of patients | treatment-related TEAE: General disorders and administration site reactions (RA patients; 300 mg once daily): 0 number (%) of patients | treatment-related TEAE: Gingival bleeding (RA patients; 300 mg once daily): 0 number (%) of patients | treatment-related TEAE: Laboratory findings (RA patients; 300 mg once daily): 0 number (%) of patients | treatment-related TEAE: Lipase increased (RA patients; 300 mg once daily): 0 number (%) of patients | treatment-related TEAE: Musculoskeletal and connective tissue disorders (RA patients; 300 mg once daily): 0 number (%) of patients | treatment-related TEAE: Nervous system disorders (RA patients; 300 mg once daily): 0 number (%) of patients | treatment-related TEAE: Renal and urinary disorders (RA patients; 300 mg once daily): 1 (5.0) number (%) of patients | ACR20 responders at week 4 ([1]; 30 mg once daily): 6 (35.3) no. (%) | ACR50 responders at week 4 ([1]; 30 mg once daily): 2 (11.8) no. (%) | DAS28‐CRP, mean change from baseline at week 4 ([1]; 30 mg once daily): −1.08 | EULAR cumulative score, good/moderate, at week 4 ([1]; 30 mg once daily): 58.8% | HAQ DI score, mean change from baseline at week 4 ([1]; 30 mg once daily): −0.15 | Patient's assessment of pain, mean change from baseline at week 4 ([1]; 30 mg once daily): −7.41 0–10‐cm VAS | Patient's global assessment of disease activity, mean change from baseline at week 4 ([1]; 30 mg once daily): −11.88 0–10‐cm VAS | Physician's global assessment of disease activity, mean change from baseline at week 4 ([1]; 30 mg once daily): −9.76 0–10‐cm VAS | Remission rate (DAS28‐CRP <2.6) at week 4 ([1]; 30 mg once daily): 2 (11.8) no. (%) | SJC66, mean change from baseline at week 4 ([1]; 30 mg once daily): −6.24 | Serum CRP, mean change from baseline at week 4 ([1]; 30 mg once daily): -13.28 mg/L | TJC68, mean change from baseline at week 4 ([1]; 30 mg once daily): −10.18 | ACR20 responders at week 4 ([1]; 75 mg once daily): 12 (54.5) no. (%) | ACR50 responders at week 4 ([1]; 75 mg once daily): 6 (27.3) no. (%) | DAS28‐CRP, mean change from baseline at week 4 ([1]; 75 mg once daily): −1.72 | EULAR cumulative score, good/moderate, at week 4 ([1]; 75 mg once daily): 68.2% | HAQ DI score, mean change from baseline at week 4 ([1]; 75 mg once daily): −0.47 | Patient's assessment of pain, mean change from baseline at week 4 ([1]; 75 mg once daily): −21.27 0–10‐cm VAS | Patient's global assessment of disease activity, mean change from baseline at week 4 ([1]; 75 mg once daily): −21.00 0–10‐cm VAS | Physician's global assessment of disease activity, mean change from baseline at week 4 ([1]; 75 mg once daily): −27.09 0–10‐cm VAS | Remission rate (DAS28‐CRP <2.6) at week 4 ([1]; 75 mg once daily): 3 (13.6) no. (%) | SJC66, mean change from baseline at week 4 ([1]; 75 mg once daily): −8.42 | Serum CRP, mean change from baseline at week 4 ([1]; 75 mg once daily): -15.09 mg/L | TJC68, mean change from baseline at week 4 ([1]; 75 mg once daily): −13.72 | ACR20 responders at week 4 ([1]; 150 mg once daily): 6 (40.0) no. (%) | ACR50 responders at week 4 ([1]; 150 mg once daily): 0 no. (%) | DAS28‐CRP, mean change from baseline at week 4 ([1]; 150 mg once daily): −1.80 | EULAR cumulative score, good/moderate, at week 4 ([1]; 150 mg once daily): 66.7% | HAQ DI score, mean change from baseline at week 4 ([1]; 150 mg once daily): −0.26 | Patient's assessment of pain, mean change from baseline at week 4 ([1]; 150 mg once daily): −14.07 0–10‐cm VAS | Patient's global assessment of disease activity, mean change from baseline at week 4 ([1]; 150 mg once daily): −12.33 0–10‐cm VAS | Physician's global assessment of disease activity, mean change from baseline at week 4 ([1]; 150 mg once daily): −24.87 0–10‐cm VAS | Remission rate (DAS28‐CRP <2.6) at week 4 ([1]; 150 mg once daily): 0 no. (%) | SJC66, mean change from baseline at week 4 ([1]; 150 mg once daily): −10.52 | Serum CRP, mean change from baseline at week 4 ([1]; 150 mg once daily): -20.50 mg/L | TJC68, mean change from baseline at week 4 ([1]; 150 mg once daily): −14.85 | patients achieving remission (DAS28‐CRP <2.6) ([1]; 300 mg group, within 4 weeks): up to 25% | ACR20 responders at week 4 ([1]; 300 mg once daily): 13 (65.0) no. (%) | ACR50 responders at week 4 ([1]; 300 mg once daily): 9 (45.0) no. (%) | DAS28‐CRP, mean change from baseline at week 4 ([1]; 300 mg once daily): −2.25 | EULAR cumulative score, good/moderate, at week 4 ([1]; 300 mg once daily): 80.0% | HAQ DI score, mean change from baseline at week 4 ([1]; 300 mg once daily): −0.68 | Patient's assessment of pain, mean change from baseline at week 4 ([1]; 300 mg once daily): −29.85 0–10‐cm VAS | Patient's global assessment of disease activity, mean change from baseline at week 4 ([1]; 300 mg once daily): −25.85 0–10‐cm VAS | Physician's global assessment of disease activity, mean change from baseline at week 4 ([1]; 300 mg once daily): −29.20 0–10‐cm VAS | Remission rate (DAS28‐CRP <2.6) at week 4 ([1]; 300 mg once daily): 5 (25.0) no. (%) | SJC66, mean change from baseline at week 4 ([1]; 300 mg once daily): −8.48 | Serum CRP, mean change from baseline at week 4 ([1]; 300 mg once daily): -20.98 mg/L | TJC68, mean change from baseline at week 4 ([1]; 300 mg once daily): −14.68 | patients achieving an ACR20 response ([1]; study 2, 300 mg, week 4): 65%

Source: paper PMC5656813 (Arthritis & Rheumatology (Hoboken, N.j.), 2017)
